Assay results gathered from unrelated publications.
Lines come from different studies, so protocols differ.
Target: Cyclin-dependent kinase-like 5 (CDKL5, Homo sapiens, UniProt O76039)
Sequence (O76039 1-960, as in one of the studies): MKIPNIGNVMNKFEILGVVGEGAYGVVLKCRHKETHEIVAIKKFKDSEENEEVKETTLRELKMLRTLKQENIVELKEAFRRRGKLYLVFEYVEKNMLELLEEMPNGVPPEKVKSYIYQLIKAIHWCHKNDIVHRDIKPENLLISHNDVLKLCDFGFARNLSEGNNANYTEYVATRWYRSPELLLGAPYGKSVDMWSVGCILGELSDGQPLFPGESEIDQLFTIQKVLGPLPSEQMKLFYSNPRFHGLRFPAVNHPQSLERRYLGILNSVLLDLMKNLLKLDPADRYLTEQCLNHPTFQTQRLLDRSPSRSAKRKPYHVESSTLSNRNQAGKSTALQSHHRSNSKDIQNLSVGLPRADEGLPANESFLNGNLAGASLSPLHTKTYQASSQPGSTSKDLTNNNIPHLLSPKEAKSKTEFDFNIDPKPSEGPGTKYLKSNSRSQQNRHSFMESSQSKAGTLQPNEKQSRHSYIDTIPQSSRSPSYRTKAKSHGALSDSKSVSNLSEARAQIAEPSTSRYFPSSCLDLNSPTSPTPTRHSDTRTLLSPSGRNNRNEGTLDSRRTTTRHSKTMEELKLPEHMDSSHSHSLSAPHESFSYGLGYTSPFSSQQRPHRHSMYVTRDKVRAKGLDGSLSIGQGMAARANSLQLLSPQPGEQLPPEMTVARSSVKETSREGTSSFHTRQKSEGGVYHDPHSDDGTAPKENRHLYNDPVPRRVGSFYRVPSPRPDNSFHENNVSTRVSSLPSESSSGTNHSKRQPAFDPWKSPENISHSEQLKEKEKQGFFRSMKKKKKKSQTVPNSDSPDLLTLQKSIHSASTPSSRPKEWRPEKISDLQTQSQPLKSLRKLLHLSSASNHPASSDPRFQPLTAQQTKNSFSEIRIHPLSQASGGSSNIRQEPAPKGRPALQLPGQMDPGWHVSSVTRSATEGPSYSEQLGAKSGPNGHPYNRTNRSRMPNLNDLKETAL

| Structure (SMILES) | test | setting | remaining binding |
| --- | --- | --- | --- |
| Cc1nccc(COC(=O)N2C[C@@H]3[C@@H](CNC(=O)c4ccc5[nH]nnc5c4)[C@@H]3C2)n1 | cell-free assay, competition with immobilised ligand | 1 µM | 87% |
| COc1cnc(Nc2cccc(S(N)(=O)=O)c2)nc1N1CCN(c2ccccc2)CC1 | binding, competition with immobilised ligand | 1 µM | 72% |
| CC(C)CC(=O)N1CCc2nc(-c3ccc(Br)cc3)nc(N(C)Cc3ccccc3)c2C1 | cell-free assay, competition with immobilised ligand | 0.1 µM | 100% |
| C[C@@H]1CCN(c2nccc(-c3cnn4ncccc34)n2)C1 | binding | 1 µM | 86% |
| CS(=O)(=O)N1CCCC(NC(=O)[C@H](CCC2CCCCC2)NC(=O)c2ccc(CNc3ncnc4c3nnn4-c3ccccc3)cc2)C1 (some centres unmarked) | cell-free assay, competition with immobilised ligand | 0.1 µM | 100% |
| O=C(c1ccc(Nc2nccc(-c3cc4ccccc4s3)n2)cc1)N1CCC(N2CCCC2)CC1 | binding, competition with immobilised ligand | 1 µM | 91% |
| Cc1cnn2ncc(-c3ccnc(N(C)C)n3)c2c1 | binding | 1 µM | 86% |
| C[C@@H](c1ccc(-n2cnc3c(N)ncnc32)cc1)N1CCc2nn(C)c(Cc3ccccc3)c2C1=O | binding, competition with immobilised ligand | 0.1 µM | 71% |
| CN(C)c1nccc(-c2cnc3ncccn23)n1 | binding | 1 µM | 88% |
| CC1=C(C#N)C(c2ccc3c(c2)c(NC(=O)c2ccccc2C)nn3C)C(C#N)=C(C)N1 | binding, competition with immobilised ligand | 1 µM | 79% |
| CN(CCCC(F)(F)F)c1nccc(-c2cnn3ncccc23)n1 | binding | 1 µM | 100% |
| Cc1cnc(Nc2ccc(C(=O)N3CCC(N4CCCC4)CC3)cc2)nc1-c1cc2ccccc2s1 | binding, competition with immobilised ligand | 1 µM | 69% |
| COc1cnc(Nc2cccc(S(N)(=O)=O)c2)nc1N1CCN(c2ccccc2)C(=O)C1 | binding, competition with immobilised ligand | 1 µM | 100% |
| N[C@H]1CCN(c2nccc(-c3cnn4ncccc34)n2)C1 | binding | 1 µM | 100% |
| C[C@H](c1ccc(F)cc1)N(Cc1cccc(C(=O)O)c1)C(=O)c1cnc2ccccc2c1 | binding, competition with immobilised ligand | 1 µM | 100% |
| O=C(NCCCN1CCOCC1)c1ccc(Nc2nccc(-c3cc4ccccc4s3)n2)cc1 | binding, competition with immobilised ligand | 1 µM | 40% |
| C=CC(=O)N1CCC(C(=O)NCC(=O)N2CCN(c3nc(-c4cnc(N)nc4C(F)F)nc(N4CCOCC4)n3)CC2)CC1 | binding, competition with immobilised ligand | 1 µM | 100% |
| O=C(Nc1c[nH]nc1C(=O)NC1CCNCC1)c1cc(F)cc(F)c1 | binding, competition with immobilised ligand | 1 µM | 0.2% |
| CC(=O)Nc1c(C(C)=O)c(=O)n(C)c2nc(-c3ccc(Cl)cc3Cl)c(-c3ccc(Cl)cc3)cc12 | cell-free assay, competition with immobilised ligand | 1 µM | 100% |
| CN(c1nccc(-c2cnn3ncccc23)n1)C1CC1 | binding | 1 µM | 100% |
